≈ marks a conversion by molar mass, not a printed value. Calls of active or inactive are those of the source. No cut-off for these calls is given here.
What was measured:
Aspergillus flavus = experiment: Antifungal activity against Aspergillus flavus F44 after 3 days by broth macrodilution method; format: functional; details: 72 h
Summary of the method: (§1)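 Aspergillus inoculum from 3-day SDA subcultures at 30 °C; conidial suspension in 0.85% saline, diluted in RPMI 1640 (L-glutamine, no bicarbonate, 0.165 M MOPS, pH 7.0) to 1-2 × 10^4 CFU/mL. Twofold dilutions 200-0.8 µg/mL from DMSO stock (final DMSO ≤2%); macrodilution per CLSI M38-A, 30 °C, 3 days. MIC = lowest concentration giving 80% turbidity reduction vs drug-free control; MFC by subculture on SDA. Three independent experiments in duplicate.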

Microsporum canis = experiment: Antifungal activity against Microsporum canis FF1 after 5 days by broth macrodilution method; format: functional; details: 120 h
Summary of the method: (§2)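 Dermatophytes grown 5 days on SDA at 30 °C, subcultured. Conidial suspensions in saline were adjusted in MOPS-buffered RPMI 1640 (pH 7.0) to 1-2 × 10^4 CFU/mL. Macrodilution adapted from CLSI M38-A with 200-0.8 µg/mL twofold dilutions (DMSO ≤2%), incubated at 30 °C for 5 days. MIC at 80% turbidity reduction vs control; MFC by SDA subculture at 30 °C. Triplicate experiments in duplicate.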

Candida albicans [1] = experiment: Inhibition of germ tube formation in Candida albicans M1 after 3 hrs by hemocytometer; format: functional, organism-based
Summary of the method: (§3)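 Overnight SDA cultures (37 °C) were suspended in NYP medium (N-acetylglucosamine 10^-3 mol/L, YNB 3.35 g/L, proline 10^-3 mol/L, NaCl 4.5 g/L, pH 6.7) at (1.0 ± 0.2) × 10^6 CFU/mL. Compound added at 1/2, 1/4 and 1/8 MIC (1% DMSO final), 3 h at 37 °C. 100 cells counted by hemocytometer; germ tube at least blastospore diameter, pseudohyphae excluded. Mean ± SD, three experiments.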

[2] = tested on: Trichophyton mentagrophytes; experiment: Antifungal activity against Trichophyton mentagrophytes FF7 after 5 days by broth macrodilution method; format: functional; details: 120 h; summary of the method: as §2
Epidermophyton floccosum = experiment: Antifungal activity against Epidermophyton floccosum FF9 after 5 days by broth macrodilution method; format: functional; details: 120 h; summary of the method: as §2
Candida albicans [3] = experiment: Inhibition of germ tube formation in Candida albicans D5 after 3 hrs by hemocytometer; format: functional, organism-based; summary of the method: as §3
Candida tropicalis = experiment: Antifungal activity against Candida tropicalis ATCC 13803 after 48 hrs by broth macrodilution method; format: functional; details: ATCC 13803, 48 h
Summary of the method: (§4)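 Yeasts grown 1 day on SDA at 37 °C, subcultured, suspended in saline and diluted in MOPS-buffered RPMI 1640 (pH 7.0) to 1-2 × 10^3 CFU/mL. Broth macrodilution per CLSI M27-A2, twofold dilutions 200-0.8 µg/mL (DMSO ≤2% final), aerobic, 37 °C, 48 h. MIC = 80% turbidity reduction vs drug-free control; MFC from SDA subculture at 37 °C. Three independent experiments in duplicate.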

Trichophyton rubrum = experiment: Antifungal activity against Trichophyton rubrum FF5 after 5 days by broth macrodilution method; format: functional; details: 120 h; summary of the method: as §2
Candida albicans [4] = experiment: Antifungal activity against Candida albicans ATCC 10231 after 48 hrs by broth macrodilution method; format: functional; details: ATCC 10231, 48 h; summary of the method: as §4
Nannizzia gypsea = experiment: Antifungal activity against Microsporum gypseum FF3 after 5 days by broth macrodilution method; format: functional; details: 120 h; summary of the method: as §2
Pichia kudriavzevii = experiment: Antifungal activity against Candida krusei ATCC 6258 after 48 hrs by broth macrodilution method; format: functional; details: ATCC 6258, 48 h; summary of the method: as §4
Nakaseomyces glabratus = experiment: Antifungal activity against Candida glabrata D10R after 48 hrs by broth macrodilution method; format: functional
Summary of the method: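 Broth macrodilution per CLSI M27-A2 (minor modifications). Inoculum 1-2 × 10^3 CFU/mL in RPMI 1640 with L-glutamine, MOPS-buffered 0.165 M, pH 7.0. Twofold dilutions 200-0.8 µg/mL from DMSO stock (final DMSO ≤2%). Aerobic, 37 °C, 48 h. MIC = lowest concentration giving 80% turbidity reduction versus drug-free control. Three independent experiments in duplicate.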

Candida albicans [5] = experiment: Antifungal activity against Candida albicans D5 after 48 hrs by broth macrodilution method; format: functional; summary of the method: as §4
Candida albicans [6] = experiment: Inhibition of germ tube formation in Candida albicans ATCC 10231 after 3 hrs by hemocytometer; format: functional, organism-based; summary of the method: as §3
Aspergillus niger = experiment: Antifungal activity against Aspergillus niger ATCC 16404 after 3 days by broth macrodilution method; format: functional; details: ATCC 16404, 72 h; summary of the method: as §1
Aspergillus fumigatus [7] = experiment: Antifungal activity against Aspergillus fumigatus ATCC 46645 after 3 days by broth macrodilution method; format: functional; details: ATCC 46645, 72 h; summary of the method: as §1
Candida albicans [8] = experiment: Antifungal activity against Candida albicans ATCC 10231 assessed as red fluorescence stained with PI by flow cytometry; format: functional
Summary of the method: (§5)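 Overnight SDA cells suspended in RPMI 1640 at (2.0 ± 0.2) × 10^6 CFU/mL. Twofold dilutions 256 to one µg/mL applied at 35 °C, humid, no agitation, 2, 4 and 24 h. Washed; FUN-1 0.5 µM in PBS/2% glucose (20 min, 35 °C, FL2) or PI 1 µg/mL with 0.125% deoxycholate (~10 min, room temperature, FL3). ≥7500 events; marker included ≤5% of drug-free control cells.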

Aspergillus fumigatus [9] = experiment: Antifungal activity against Aspergillus fumigatus ATCC 46645 assessed as red fluorescence stained with FUN1 by flow cytometry; format: functional, organism-based
Summary of the method: (§6)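 Conidia from 4–7-day SDA cultures suspended in water with 0.01% Tween 80 at (2.0 ± 0.2) × 10^6 CFU/mL. Exposed to twofold dilutions 256 to one µg/mL at 35 °C, water bath with agitation, 3, 4 and 24 h. FUN-1 0.5 µM (20 min, 35 °C, FL2) or PI 1 µg/mL (1 h, 35 °C, FL3); ≥7500 events; positive-cell marker set at ≤5% of drug-free controls.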

Aspergillus fumigatus [10] = experiment: Antifungal activity against Aspergillus fumigatus ATCC 46645 assessed as red fluorescence stained with PI by flow cytometry; format: functional; summary of the method: as §6
Candida albicans [11] = experiment: Antifungal activity against Candida albicans ATCC 10231 assessed as red fluorescence stained with FUN1 by flow cytometry; format: functional; summary of the method: as §5

## CCOC(=O)c1sc2ccccc2c1Nc1ccc(O)cc1O
Aspergillus flavus
  MFC: > 100 µg/mL
  MIC: > 100 µg/mL
Microsporum canis
  MFC: 12.5 µg/mL (≈ 38 µM)
  MIC: 12.5 µg/mL (≈ 38 µM)
Candida albicans [1]
  Activity: Active
[2]
  MFC: 25 µg/mL (≈ 75.9 µM)
  MIC: 12.5 µg/mL (≈ 38 µM)
Epidermophyton floccosum
  MFC: 12.5 µg/mL (≈ 38 µM)
  MIC: 6.25 µg/mL (≈ 19 µM)
Candida albicans [3]
  Activity: Active
Candida tropicalis
  MFC: > 50 µg/mL
  MIC: 50 µg/mL (≈ 152 µM)
Trichophyton rubrum
  MFC: 25 µg/mL (≈ 75.9 µM)
  MIC: 12.5 µg/mL (≈ 38 µM)
Candida albicans [4]
  MFC: > 200 µg/mL
  MIC: 25 µg/mL (≈ 75.9 µM)
Nannizzia gypsea
  MFC: 25 µg/mL (≈ 75.9 µM)
  MIC: 12.5 µg/mL (≈ 38 µM)
Pichia kudriavzevii
  MFC: > 50 µg/mL
  MIC: 25 µg/mL (≈ 75.9 µM)
Nakaseomyces glabratus
  MFC: > 50 µg/mL
  MIC: 25 µg/mL (≈ 75.9 µM)
Candida albicans [5]
  MFC: > 50 µg/mL
  MIC: 25 µg/mL (≈ 75.9 µM)
Candida albicans [6]
  Activity: Active
Aspergillus niger
  MFC: > 100 µg/mL
  MIC: > 100 µg/mL
Aspergillus fumigatus [7]
  MFC: > 100 µg/mL
  MIC: > 100 µg/mL

## OC(Cn1cncn1)(Cn1cncn1)c1ccc(F)cc1F [FLUCONAZOLE]
Microsporum canis
  MFC: 128 µg/mL (≈ 418 µM)
  MIC: 128 µg/mL (≈ 418 µM)
[2]
  MFC: 32 µg/mL (≈ 104 µM)
  MIC: 16 µg/mL (≈ 52.2 µM)
Epidermophyton floccosum
  MFC: 16 µg/mL (≈ 52.2 µM)
  MIC: 16 µg/mL (≈ 52.2 µM)
Candida tropicalis
  MFC: > 128 µg/mL
  MIC: 4 µg/mL (≈ 13.1 µM)
Trichophyton rubrum
  MFC: 32 µg/mL (≈ 104 µM)
  MIC: 16 µg/mL (≈ 52.2 µM)
Candida albicans [4]
  MFC: > 128 µg/mL
  MIC: 1 µg/mL (≈ 3.27 µM)
Nannizzia gypsea
  MFC: > 128 µg/mL
  MIC: > 128 µg/mL
Pichia kudriavzevii
  MFC: 64 µg/mL (≈ 209 µM)
  MIC: 64 µg/mL (≈ 209 µM)
Nakaseomyces glabratus
  MFC: 32 µg/mL (≈ 104 µM)
  MIC: 32 µg/mL (≈ 104 µM)
Candida albicans [5]
  MFC: > 128 µg/mL
  MIC: > 128 µg/mL

## CCOC(=O)c1sc2ccccc2c1Nc1ccc(O)cc1
Aspergillus flavus
  MFC: > 200 µg/mL
  MIC: > 200 µg/mL
Microsporum canis
  MFC: 1.56 µg/mL (≈ 4.98 µM)
  MIC: 1.56 µg/mL (≈ 4.98 µM)
[2]
  MFC: 6.25 µg/mL (≈ 19.9 µM)
  MIC: 6.25 µg/mL (≈ 19.9 µM)
Epidermophyton floccosum
  MFC: 12.5 µg/mL (≈ 39.9 µM)
  MIC: 3.13 µg/mL (≈ 9.99 µM)
Candida tropicalis
  MFC: > 200 µg/mL
  MIC: > 200 µg/mL
Trichophyton rubrum
  MFC: 6.25 µg/mL (≈ 19.9 µM)
  MIC: 6.25 µg/mL (≈ 19.9 µM)
Candida albicans [4]
  MFC: > 200 µg/mL
  MIC: > 200 µg/mL
Nannizzia gypsea
  MFC: 12.5 µg/mL (≈ 39.9 µM)
  MIC: 6.25 µg/mL (≈ 19.9 µM)
Pichia kudriavzevii
  MFC: > 200 µg/mL
  MIC: > 200 µg/mL
Nakaseomyces glabratus
  MFC: > 200 µg/mL
  MIC: > 200 µg/mL
Candida albicans [5]
  MFC: > 200 µg/mL
  MIC: > 200 µg/mL
Aspergillus niger
  MFC: > 200 µg/mL
  MIC: > 200 µg/mL
Aspergillus fumigatus [7]
  MFC: > 200 µg/mL
  MIC: > 200 µg/mL

## c1cncc(Nc2csc3ccccc23)c1
Aspergillus flavus
  MFC: 100 µg/mL (≈ 442 µM)
  MIC: 50 µg/mL (≈ 221 µM)
Microsporum canis
  MFC: > 12.5 µg/mL
  MIC: 12.5 µg/mL (≈ 55.2 µM)
Candida albicans [1]
  Activity: Active
[2]
  MFC: > 12.5 µg/mL
  MIC: 12.5 µg/mL (≈ 55.2 µM)
Candida albicans [8]
  Activity: 40%
Epidermophyton floccosum
  MFC: > 12.5 µg/mL
  MIC: 12.5 µg/mL (≈ 55.2 µM)
Candida albicans [3]
  Activity: Active
Candida tropicalis
  MFC: > 100 µg/mL
  MIC: 100 µg/mL (≈ 442 µM)
Trichophyton rubrum
  MFC: 12.5 µg/mL (≈ 55.2 µM)
  MIC: 3.13 µg/mL (≈ 13.8 µM)
Aspergillus fumigatus [9]
  Activity: Active
Candida albicans [4]
  MFC: 100 µg/mL (≈ 442 µM)
  MIC: 50 µg/mL (≈ 221 µM)
Aspergillus fumigatus [10]
  Activity: 40%
Nannizzia gypsea
  MFC: > 12.5 µg/mL
  MIC: 12.5 µg/mL (≈ 55.2 µM)
Pichia kudriavzevii
  MFC: > 100 µg/mL
  MIC: 100 µg/mL (≈ 442 µM)
Nakaseomyces glabratus
  MFC: > 50 µg/mL
  MIC: 50 µg/mL (≈ 221 µM)
Candida albicans [5]
  MFC: > 50 µg/mL
  MIC: 50 µg/mL (≈ 221 µM)
Candida albicans [6]
  Activity: Active
Aspergillus niger
  MFC: > 100 µg/mL
  MIC: 50 µg/mL (≈ 221 µM)
Aspergillus fumigatus [7]
  MFC: > 50 µg/mL
  MIC: 25 µg/mL (≈ 110 µM)
Candida albicans [11]
  Activity: 60%
